Assay results published in ChEMBL document CHEMBL1131141, “Novel 1,1,3-trioxo-2H,4H-thieno[3,4-e][1,2,4]thiadiazine derivatives as non-nucleoside reverse transcriptase inhibitors that inhibit human immunodeficiency virus type 1 replication” (J Med Chem, 1998).

Columns and labels:
[1] = tested on: MT4; test: Dose required to reduce the viability of mock-infected cells by 50%, determined by MTT method.; type: functional; conditions: Homo sapiens
Procedure, shortened: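 Mock-infected MT-4 cells; value is the dose lowering cell viability by 50%, read out by MTT assay. Mean of at least two separate experiments.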

[2] = tested on: MT4; test: Dose required to achieve 50% protection of MT-4 cells from HIV-1(IIIB) induced cytopathogenicity, determined by […] method.; type: functional, cell-based; conditions: Homo sapiens
Procedure, shortened: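 MT-4 cells infected with HIV-1(IIIB); value is the dose giving 50% protection against virus-induced cytopathogenicity, read out by MTT viability assay. Mean of at least two separate experiments.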

[3] = tested on: Human immunodeficiency virus 1; test: Selectivity index was measured as the ratio of CC50(HIV-1) to that of EC50(HIV-1); SI Selectivity Index; type: functional
[4] = Selectivity index was measured as the ratio of CC50(HIV-1) to that of EC50(HIV-1); type: functional

| SMILES | CC50 [1] | EC50 [2] | SI [3] | SI [4] |
| --- | --- | --- | --- | --- |
| O=C1N(Cc2ccccc2)c2cscc2S(=O)(=O)N1Cc1ccccc1 | > 650 µM | 2.2 µM | >296 | – |
| N#CCN1C(=O)N(Cc2cccc(Cl)c2)S(=O)(=O)c2cscc21 | > 340 µM | 0.09 µM | >3778 | – |
| Cc1cn([C@H]2C[C@H](N=[N+]=[N-])[C@@H](CO)O2)c(=O)[nH]c1=O [ZIDOVUDINE] | 35.6 µM | 0.0007 µM | – | 50600 |
| CN1C(=O)N(Cc2ccccc2)S(=O)(=O)c2ccsc21 | > 811 µM | > 811 µM | – | – |
| CCN1C(=O)N(Cc2ccc(Cl)cc2)S(=O)(=O)c2cscc21 | 273 µM | > 273 µM | <1 | – |
| Cc1ccnc2c1NC(=O)c1cccnc1N2C1CC1 [NEVIRAPINE] | 683 µM | 0.03 µM | 22800 | – |
| O=C1N(Cc2cccc(Cl)c2)c2cscc2S(=O)(=O)N1Cc1ccccc1 | > 119 µM | 0.8 µM | >149 | – |
| CN1C(=O)N(Cc2cccc(Cl)c2)S(=O)(=O)c2cscc21 | > 729 µM | 7.6 µM | >96 | – |
| CN1C(=O)N(Cc2ccccc2)S(=O)(=O)c2cscc21 | 528 µM | 2.7 µM | 196 | – |
| CN1C(=O)N(Cc2ccccc2Cl)S(=O)(=O)c2cscc21 | 446 µM | > 446 µM | <1 | – |
| CCN1C(=O)N(Cc2ccccc2)S(=O)(=O)c2ccsc21 | 374 µM | 20.5 µM | 18 | – |
| CCCN1C(=O)N(Cc2ccccc2)S(=O)(=O)c2ccsc21 | 403 µM | > 403 µM | – | – |
| CCN1C(=O)N(Cc2ccccn2)S(=O)(=O)c2cscc21 | > 387 µM | 41.4 µM | >9 | – |
| CN1C(=O)N(Cc2c(Cl)cccc2Cl)S(=O)(=O)c2cscc21 | 528 µM | > 528 µM | <1 | – |
| N#CCN1C(=O)N(CCc2ccccc2)S(=O)(=O)c2cscc21 | 40.3 µM | 3.6 µM | 11 | – |
| O=C1N(Cc2ccccc2)c2sccc2S(=O)(=O)N1Cc1ccccc1 | > 650 µM | 8.3 µM | >78 | – |
| N#CCN1C(=O)N(Cc2ccccc2)S(=O)(=O)c2sc(Cl)cc21 | 152 µM | 24.5 µM | 6 | – |
| CN1C(=O)N(Cc2ccccc2)S(=O)(=O)c2nn(C)cc21 | 498 µM | > 498 µM | <1 | – |
| CCN1C(=O)N(Cc2cccc(Cl)c2)S(=O)(=O)c2cscc21 | > 701 µM | 2.1 µM | >334 | – |
| N#CCN1C(=O)N(Cc2ccccc2)S(=O)(=O)c2ccsc21 | 219 µM | 3 µM | 73 | – |

| SMILES | CC50 [1] | EC50 [2] | SI [3] | SI [4] |
| --- | --- | --- | --- | --- |
| CCOC(=O)CN1C(=O)N(Cc2ccccc2)S(=O)(=O)c2cscc21 | 130 µM | 7.4 µM | 18 | – |
| O=C1N(Cc2ccccc2)c2cc(Cl)sc2S(=O)(=O)N1Cc1ccccc1 | > 119 µM | 4.5 µM | >26 | – |
| N#CCN1C(=O)N(Cc2ccccc2)S(=O)(=O)c2cscc21 | 503 µM | 0.9 µM | 559 | – |
| CN1C(=O)N(Cc2ccc(Cl)cc2)S(=O)(=O)c2cscc21 | 417 µM | > 417 µM | <1 | – |
| O=C1N(Cc2ccccc2)c2cscc2S(=O)(=O)N1Cc1ccccn1 | 166 µM | 0.4 µM | 415 | – |
| N#CCN1C(=O)N(Cc2cccc(F)c2)S(=O)(=O)c2cscc21 | 93.6 µM | 0.05 µM | 1872 | – |
| N#CCN1C(=O)N(Cc2cccnc2)S(=O)(=O)c2cscc21 | > 150 µM | 0.2 µM | >750 | – |
| N#CCN1C(=O)N(Cc2cc(F)cc(F)c2)S(=O)(=O)c2cscc21 | 102 µM | 0.3 µM | 340 | – |
| N#CCN1C(=O)N(Cc2cccc(Br)c2)S(=O)(=O)c2cscc21 | 68.6 µM | 0.09 µM | 762 | – |
| C#CCN1C(=O)N(Cc2cccc(Cl)c2)S(=O)(=O)c2cscc21 | 65.7 µM | 0.1 µM | 657 | – |
| N#CCN1C(=O)N(Cc2ccccn2)S(=O)(=O)c2cscc21 | > 374 µM | 1.1 µM | >340 | – |
| CCN1C(=O)N(Cc2ccccc2)S(=O)(=O)c2nn(C)cc21 | 321 µM | > 321 µM | <1 | – |
| CCN1C(=O)N(CCc2ccccc2)S(=O)(=O)c2cscc21 | 330 µM | 8.6 µM | 38 | – |
| O=C1N(Cc2ccccc2Cl)c2cscc2S(=O)(=O)N1Cc1ccccc1 | > 119 µM | 0.1 µM | >1190 | – |
| CCN1C(=O)N(Cc2c(Cl)cccc2Cl)S(=O)(=O)c2cscc21 | 74.1 µM | > 74.1 µM | <1 | – |
| O=C1N(Cc2ccc(Cl)cc2)c2cscc2S(=O)(=O)N1Cc1ccccc1 | 18.6 µM | 1.4 µM | 13 | – |
| CCN1C(=O)N(Cc2ccccc2)S(=O)(=O)c2cscc21 | > 775 µM | 2.5 µM | >310 | – |
| O=C1N(Cc2ccccc2)c2cscc2S(=O)(=O)N1CCc1ccccc1 | 226 µM | 10.9 µM | 21 | – |
| C#CCN1C(=O)N(Cc2ccccc2)S(=O)(=O)c2cscc21 | > 376 µM | 1 µM | >376 | – |
| CCN1C(=O)N(Cc2ccccc2Cl)S(=O)(=O)c2cscc21 | 605 µM | 7.3 µM | 83 | – |
